Assay results pooled from the literature.
Lines come from different studies, so protocols differ.
Target: Ephrin type-A receptor 1 (EPHA1, Homo sapiens, UniProt P21709)
One construct used (P21709 26-976): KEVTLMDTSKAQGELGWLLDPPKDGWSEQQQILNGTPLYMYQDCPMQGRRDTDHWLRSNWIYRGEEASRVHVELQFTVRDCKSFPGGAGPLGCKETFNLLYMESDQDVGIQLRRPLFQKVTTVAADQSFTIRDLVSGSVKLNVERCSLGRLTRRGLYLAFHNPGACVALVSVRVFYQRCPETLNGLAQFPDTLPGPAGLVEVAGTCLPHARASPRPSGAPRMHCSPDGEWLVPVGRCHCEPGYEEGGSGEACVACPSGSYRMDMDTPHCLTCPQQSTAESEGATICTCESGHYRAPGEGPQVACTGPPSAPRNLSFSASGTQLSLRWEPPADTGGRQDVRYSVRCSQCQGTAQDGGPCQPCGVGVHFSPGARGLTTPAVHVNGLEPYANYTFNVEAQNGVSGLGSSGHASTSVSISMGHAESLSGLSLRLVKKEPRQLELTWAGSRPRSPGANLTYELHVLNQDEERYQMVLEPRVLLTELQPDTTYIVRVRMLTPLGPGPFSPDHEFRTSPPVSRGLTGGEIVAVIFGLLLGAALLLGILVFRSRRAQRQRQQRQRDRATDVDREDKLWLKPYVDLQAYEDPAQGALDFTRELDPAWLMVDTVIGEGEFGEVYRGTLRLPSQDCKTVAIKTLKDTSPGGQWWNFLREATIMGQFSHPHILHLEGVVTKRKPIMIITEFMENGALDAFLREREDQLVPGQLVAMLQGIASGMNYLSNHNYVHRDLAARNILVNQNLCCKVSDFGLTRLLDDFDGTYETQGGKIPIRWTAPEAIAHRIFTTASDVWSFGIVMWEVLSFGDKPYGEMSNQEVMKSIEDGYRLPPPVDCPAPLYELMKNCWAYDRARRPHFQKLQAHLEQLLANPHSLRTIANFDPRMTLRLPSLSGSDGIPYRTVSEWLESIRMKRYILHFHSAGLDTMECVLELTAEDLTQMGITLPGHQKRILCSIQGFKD

SMILES	observed	method	concentration	remaining binding [%]
CCS(=O)(=O)c1cc2cc(C[C@@](O)(CC(C)(C)c3ccc(F)cc3C(N)=O)C(F)(F)F)[nH]c2cn1	cell-free assay	competition with immobilised ligand	1 µM	99
COc1ncc2cc3ccccc3nc2c1C#N	cell-free assay	competition with immobilised ligand	5 µM	95
O=C(c1ccc(Nc2ncc(Cl)c(-c3ccc(Cl)s3)n2)cc1)N1CCC(N2CCCC2)CC1	binding	competition with immobilised ligand	1 µM	32
CC(C)CC(=O)N1CCc2nc(-c3ccc(Br)cc3)nc(N(C)Cc3ccccc3)c2C1	cell-free assay	competition with immobilised ligand	0.1 µM	100
COc1ccnn2ncc(-c3ccnc(N(C)C)n3)c12	binding		1 µM	100
CNC(=O)[C@@H]1CC[C@@H](n2c(-c3ccc4cnccc4c3)nc3ccc(C(=O)NCc4cccc(C(N)=O)c4)cc32)C1	binding	competition with immobilised ligand	1 µM	100
C[C@H]1CCN(c2nccc(-c3cnn4ncccc34)n2)C1	binding		1 µM	84
CSc1cccnc1N1CCN(Cc2nc3ccccc3[nH]2)CC1	cell-free assay	competition with immobilised ligand	1 µM	100
O=C(NCC1CCOCC1)c1n[nH]cc1NC(=O)c1c(F)cccc1F	binding	competition with immobilised ligand	1 µM	100
CCN1CCN(Cc2ccc(C(=O)Nc3ccc(C)c(Oc4ccc5c(c4)CC(=O)N5)c3)cc2C(F)(F)F)CC1	binding	competition with immobilised ligand	1 µM	77
COc1cnc(Nc2cccc(S(N)(=O)=O)c2)nc1N1CCN(c2ccccc2)C(=O)C1	binding	competition with immobilised ligand	1 µM	90
CC1CCCN1c1nccc(-c2cnn3ncccc23)n1 (stereo not drawn)	binding		1 µM	96
O=C(NCCCN1CCOCC1)c1ccc(Nc2nccc(-c3cc4ccccc4s3)n2)cc1	binding	competition with immobilised ligand	1 µM	44
Cc1nc(Cc2cccc(C(F)(F)F)c2)sc1-c1ccc(C(N)=O)nc1	cell-free assay	competition with immobilised ligand	1 µM	81
CN(CCCC(F)(F)F)c1nccc(-c2cnn3ncccc23)n1	binding		1 µM	76
CC(=O)N1CCC(c2ccc(C(=O)NC3=NCCN3)cc2C(F)(F)F)CC1	cell-free assay	competition with immobilised ligand	1 µM	88
N[C@H]1CCN(c2nccc(-c3cnn4ncccc34)n2)C1	binding		1 µM	100
O=C(NCCCN1CCOCC1)c1ccc(Nc2ncc(Cl)c(-c3ccc(Cl)s3)n2)cc1	binding	competition with immobilised ligand	1 µM	46
c1cncc(-c2cccc(Nc3nccc(NC4CCCCC4)n3)c2)c1	binding	competition with immobilised ligand	10 µM	51
CNCc1ccccc1-c1csc([C@@H](C)Nc2nc(C)nc3cc(OC)c(OC)cc23)c1	cell-free assay	competition with immobilised ligand	1 µM	79
c1cnn2ncc(-c3ccnc(N4CCC45COC5)n3)c2c1	binding		1 µM	89
